T cruzi growth-1: T. cruzi proliferation inhibition; hit rate 5.9% among 77,000; T. cruzi beta-gal in NIH3T3, GalScreen luminescence, 90 h; inhibition, % at 8.34 µM; AID 624255;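 active = mean inhibition above about 93%, with at least 55% of replicates each passing it, limit read from the data, passing the limit was not always enough; inconclusive = only one of those two conditions holds; inactive = neither condition holds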
IDH1 mut inh: blocks human IDH1 R132H reductase activity; inhibition, % at 10 µM; hit rate 0.18% among 70,000; diaphorase/resazurin fluorescence, 60 min; O75874; AID 624101; in the data active = inhibition above about 34%; inconclusive = no clear call, values can overlap the other calls; inactive = below about 11%;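 note: 0% = DMSO and 100% = no enzyme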
KDM4C inh: inhibitors of human demethylase GASC-1 KDM4C; Q9H3R0; GST-KDM4C 2-372, H3K9me3 peptide, LANCE TR-FRET; inhibition, % at 12.5 µM; hit rate 0.15% among 96,000; AID 720574;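 active = mean replicate inhibition above about 25%, with at least 55% of replicates also reaching it, limit read from the data, passing the limit was not always enough; inconclusive = only one of those two conditions met; inactive = neither condition met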
Target sequence (Q9H3R0 2-372 limits assumed): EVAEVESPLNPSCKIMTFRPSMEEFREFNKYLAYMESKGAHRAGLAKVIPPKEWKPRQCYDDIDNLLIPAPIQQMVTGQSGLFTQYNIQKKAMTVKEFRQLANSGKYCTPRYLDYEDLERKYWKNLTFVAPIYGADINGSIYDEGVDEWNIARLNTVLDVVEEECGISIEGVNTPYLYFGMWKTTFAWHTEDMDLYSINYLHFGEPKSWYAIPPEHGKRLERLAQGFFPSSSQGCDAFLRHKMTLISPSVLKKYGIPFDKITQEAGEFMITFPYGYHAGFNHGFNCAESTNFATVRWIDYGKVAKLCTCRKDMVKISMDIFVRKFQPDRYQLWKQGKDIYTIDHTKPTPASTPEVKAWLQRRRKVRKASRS
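Material: GST-tagged GASC-1 (JMJD2C) catalytic fragment, aa 2-372 / Quantity: enzyme final amount 10 nM / Medium: HEPES buffer, pH 7.5, plus ascorbate / Doses: one test concentration per compound / Incubation: 30 min reaction, 60 min detection, RT / Measured by: LANCE TR-FRET / Read-out: inhibition from TR-FRET ratio decrease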
Pf Dd2 inh: P. falciparum Dd2 growth inhibition; AID 1159554; SYBR Green, 72 h; hits give low values; hit rate 2.3% among 94,000; activity change, % at 10 µM; in the data active = activity change below about -80%; inconclusive = no clear call, values can overlap the other calls
T cruzi growth-2: Trypanosoma cruzi proliferation inhibition; shares compounds with T cruzi growth-1; T. cruzi beta-gal in NIH3T3, GalScreen luminescence, 90 h; inhibition, % at 8.35 µM; hit rate 72% among 5,600;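 active = mean replicate inhibition above about 95% and at least 55% of replicates individually reaching it, limit read from the data; inconclusive = only one of the two criteria is met; inactive = neither criterion is met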
T cruzi growth-3: inhibitors of T. cruzi proliferation; shares compounds with T cruzi growth-1; inhibition, % at 2.09 µM; T. cruzi beta-gal in NIH3T3, GalScreen luminescence, 90 h; AID 651740; hit rate 21% among 5,600;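 active = mean inhibition above about 95%, with at least 55% of replicates also reaching it, limit read from the data; inconclusive = meets just one of the two conditions; inactive = meets neither condition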;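 note: plate controls were neutral control median for no effect and positive control median for full effect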
NIH3T3 tox: cytotoxicity in mouse NIH/3T3 fibroblasts; shares compounds with T cruzi growth-1; NIH/3T3 viability, CellTiter-Glo ATP luminescence, 90 h; cytotoxicity (signal decrease), % at 8.35 µM; hit rate 14% among 5,600; AID 651742;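 active = mean signal decrease across replicates above about 35% based on untreated-well scatter, with enough replicates individually passing, limit read from the data; inconclusive = no rule stated though some were filed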;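 note: 0% = median of neutral control wells and 100% = median of positive control wells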
3T3 cytotox 2: kills mouse NIH/3T3 fibroblasts; hit rate 56% among 5,600; NIH/3T3 viability, CellTiter-Glo ATP luminescence, 90 h; shares compounds with T cruzi growth-1; inhibition, % at 24.9 µM;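 active = mean loss of cell viability signal at or above a set limit, and enough replicates individually reaching it; inconclusive = meets only the mean limit or only the replicate share; inactive = meets neither condition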;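 note: 0% = median of neutral control wells and 100% = median of positive control wells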
* marks the source's active call; other numbers are inactive results; u = inconclusive; x = no result given. A selection: hits, their analogues and other compounds. The true share with any hit is near 5.9%.

SMILES	T cruzi growth-1	IDH1 mut inh	KDM4C inh	Pf Dd2 inh	T cruzi growth-2	T cruzi growth-3	NIH3T3 tox	3T3 cytotox 2
C[C@@H]1CN([C@@H](C)CO)S(=O)(=O)c2ccc(Br)cc2O[C@H]1CN(C)S(=O)(=O)c1cccc(F)c1	107*	x	-2	-1	111*	30	28	68*
C[C@@H]1CN([C@@H](C)CO)C(=O)c2cc(NC(=O)CCC(F)(F)F)ccc2O[C@@H](C)CCCCO[C@H]1CN(C)C(=O)Nc1ccc(C(F)(F)F)cc1	105	0	-5	-31	x	x	x	x
Cc1coc(C)c1C(=O)CC1(O)C(=O)N(CCc2ccccc2)c2ccc(Cl)cc21 (configuration not stated)	x	0	x	x	x	x	x	x
Cc1ccccc1S(=O)(=O)N(C)C[C@@H]1OCc2cnnn2CCCC(=O)N([C@H](C)CO)C[C@H]1C	11	2	-1	14	x	x	x	x
CS(=O)(=O)N1[C@@H](C#N)[C@H](c2ccc(C#CC3CCCC3)cc2)[C@@H]1CO	u	x	-2	17	80	16	-11	-1
CC(C)C#Cc1cnc2c(c1)C(=O)N([C@@H](C)CO)C[C@H](C)[C@@H](CN(C)Cc1cncnc1)O2	97*	0	-2	22	99*	11	-16	11
CCOc1ccc(OCC(=O)Nc2sc3c(c2C(N)=O)CCC(C)C3)cc1 (configuration not stated)	x	0	x	x	x	x	x	x
C[C@H](CO)N1C[C@H](C)[C@H](CN(C)Cc2ccc(C(F)(F)F)cc2)Oc2c(NC(=O)Nc3ccccc3)cccc2C1=O	14	2	2	-4	x	x	x	x
O=C(C[C@H]1CC[C@@H]2[C@H](COC[C@H](O)CN2Cc2ccc3c(c2)OCO3)O1)Nc1ccc(-c2ccccc2)cc1	112*	x	1	-14	106*	35	5	50*
Cc1ccc(S(=O)(=O)N(C)C[C@@H]2Oc3ncc(C#Cc4ccc(F)cc4)cc3C(=O)N([C@H](C)CO)C[C@@H]2C)cc1	-9	0	-3	-47	x	x	x	x
COc1cccc(C(=O)Nc2ccc3c(c2)C(=O)N(C)[C@H]2CC[C@@H](CC(=O)NCc4ccc(F)cc4)O[C@H]2CO3)c1	97*	x	1	-36	105*	16	51*	50*
CCCN(C)C[C@H]1OCCCC[C@@H](C)Oc2ccc(NC(=O)c3ccncc3)cc2C(=O)N([C@H](C)CO)C[C@@H]1C	64	0	4	-19	x	x	x	x
OC[C@H]1[C@H](c2ccc(C#CC3(O)CCCC3)cc2)[C@@H]2CN(Cc3cccnc3)CCCCN12	108*	x	1	8	98*	76	0	-18
O=C(C1CCCCC1)N1C[C@H]2[C@@H](c3ccccc31)[C@H](CO)N2Cc1ccccc1Cl	48	x	6	-16	x	x	x	x
COCC(=O)N1CC[C@@H]2[C@H]1c1cc(-c3cccc(F)c3)ccc1N(C)[C@H]2CO	102*	x	1	25	107*	77	-5	4
COc1ccc(C#Cc2ccc([C@H]3[C@@H](CO)N4CCCCN(C(=O)Nc5ccccc5F)C[C@@H]34)cc2)cc1	140*	x	-2	-79	u	114*	u	40*
COc1ccc(S(=O)(=O)N2CC[C@H]3[C@@H](CO)N(C)c4ccc(-c5ccccc5F)cc4[C@H]32)cc1	114*	x	0	-48	112*	86	17	25
Cn1c(SCC(=O)Nc2cccc3ccccc23)nnc1-c1cccs1	x	1	x	x	x	x	x	x
C[C@H]1CCCCO[C@H](CN(C)S(=O)(=O)c2cccs2)[C@@H](C)CN([C@@H](C)CO)C(=O)c2cc(NC(=O)Nc3cccc4ccccc34)ccc2O1	31	-1	2	-60	x	x	x	x
CC(C)(C)c1ccc(OCC(=O)Nc2ccccc2-c2nc3ccccc3s2)cc1	x	0	x	x	x	x	x	x
COCC(=O)N1CC[C@@H]2[C@H]1c1cc(-c3cccc(OC)c3)ccc1N(C)[C@H]2CO	96*	x	3	-6	103*	106*	-24	-38
C[C@@H]1CN([C@H](C)CO)C(=O)Cc2cc(NS(C)(=O)=O)ccc2O[C@H]1CN(C)Cc1ccc(C(F)(F)F)cc1	52	0	1	8	x	x	x	x
CC(Oc1ccc(Cl)cc1Cl)C(=O)Nc1cccc(Cl)c1N1CCOCC1 (configuration not stated)	x	0	x	x	x	x	x	x

Assay outcomes: PubChem BioAssay, Broad Institute
